Our source for the inhibition, half-life and Activity values is ChEMBL document CHEMBL4706728, “Discovery of a Highly Selective and Potent TRPC3 Inhibitor with High Metabolic Stability and Low Toxicity” (ACS Med Chem Lett, 2021).

For data set [1], the target named is T1, Short transient receptor potential channel 3 (Homo sapiens) (UniProt Q13507).
T1 sequence (whole entry): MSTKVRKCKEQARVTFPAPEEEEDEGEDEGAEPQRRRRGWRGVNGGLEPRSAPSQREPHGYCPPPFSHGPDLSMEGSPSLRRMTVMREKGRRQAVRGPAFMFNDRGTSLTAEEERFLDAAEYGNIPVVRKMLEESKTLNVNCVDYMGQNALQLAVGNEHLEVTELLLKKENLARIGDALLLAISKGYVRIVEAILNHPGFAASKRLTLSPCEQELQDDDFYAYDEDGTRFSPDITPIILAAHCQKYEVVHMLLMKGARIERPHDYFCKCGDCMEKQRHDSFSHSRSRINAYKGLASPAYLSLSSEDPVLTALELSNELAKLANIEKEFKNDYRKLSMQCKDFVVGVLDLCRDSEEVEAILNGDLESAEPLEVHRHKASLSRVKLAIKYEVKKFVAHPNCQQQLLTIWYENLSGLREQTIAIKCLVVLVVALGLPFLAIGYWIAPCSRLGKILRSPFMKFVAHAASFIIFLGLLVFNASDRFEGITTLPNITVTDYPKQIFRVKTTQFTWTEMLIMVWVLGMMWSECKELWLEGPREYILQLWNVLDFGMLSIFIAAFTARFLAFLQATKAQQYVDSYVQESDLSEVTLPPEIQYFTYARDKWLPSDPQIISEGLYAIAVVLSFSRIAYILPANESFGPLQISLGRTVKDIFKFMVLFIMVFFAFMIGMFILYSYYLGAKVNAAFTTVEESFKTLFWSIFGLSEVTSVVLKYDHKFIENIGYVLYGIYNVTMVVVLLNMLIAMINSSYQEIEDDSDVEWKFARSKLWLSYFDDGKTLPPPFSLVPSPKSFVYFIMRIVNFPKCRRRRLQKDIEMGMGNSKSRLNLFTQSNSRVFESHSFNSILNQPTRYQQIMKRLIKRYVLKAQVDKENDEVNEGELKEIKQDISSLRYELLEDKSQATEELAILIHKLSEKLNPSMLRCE
The experiment in a line: Inhibition of human TRPC3 expressed in HEK293 cells assessed as inhibition of OAG-induced current at 0.001 to 10 uM by whole cell patch-clamp method. It is filed as cell-based. The following applies: dose 0.001-10 µM. The procedure, abridged: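 Whole-cell recordings of hTRPC3 expressed in HEK293 cells, channel activated by 1-oleoyl-2-acetyl-sn-glycerol (membrane-permeable diacylglycerol analogue) instead of GSK1702934A. Inhibitor at a range of concentrations co-perfused with agonist to build a dose–response profile.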
Background: The patch-clamp technique gives a direct electrical read-out from membranes.

Data set [2] deals with Transient receptor potential cation channel subfamily A member 1 (Homo sapiens) (UniProt O75762). In words: Inhibition of human TRPA1 expressed in HEK293 cells assessed as inhibition of AITC-induced current at 10 uM by whole cell patch-clamp method. It is filed as cell-based. The procedure, abridged:
(§1)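 TRP channels overexpressed in HEK293 cells (hTRPA1, rTRPV1, rTRPV4, mouse TRPC6, hTRPC7, hTRPM8). Whole-cell patch clamp with Ca2+-free solutions to avoid desensitization. Channels fully activated with high concentrations of their agonists (AITC for TRPA1, capsaicin for TRPV1, GSK1016790A for TRPV4), then 10 μM test compound perfused with agonist. Result expressed as percentage of peak current blocked; mean ± SD.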

For data set [3], the target named is Transient receptor potential cation channel subfamily V member 4 (Rattus norvegicus) (UniProt Q9ERZ8). The experiment in a line: Inhibition of rat TRPV4 expressed in HEK293 cells assessed as inhibition of GSK101-induced current at 10 uM by whole cell patch-clamp method. The class given is cell-based. The procedure, abridged:
as §1

Data set [4] has as its target T2, Short transient receptor potential channel 6 (Mus musculus) (UniProt Q61143).
T2 sequence (whole entry): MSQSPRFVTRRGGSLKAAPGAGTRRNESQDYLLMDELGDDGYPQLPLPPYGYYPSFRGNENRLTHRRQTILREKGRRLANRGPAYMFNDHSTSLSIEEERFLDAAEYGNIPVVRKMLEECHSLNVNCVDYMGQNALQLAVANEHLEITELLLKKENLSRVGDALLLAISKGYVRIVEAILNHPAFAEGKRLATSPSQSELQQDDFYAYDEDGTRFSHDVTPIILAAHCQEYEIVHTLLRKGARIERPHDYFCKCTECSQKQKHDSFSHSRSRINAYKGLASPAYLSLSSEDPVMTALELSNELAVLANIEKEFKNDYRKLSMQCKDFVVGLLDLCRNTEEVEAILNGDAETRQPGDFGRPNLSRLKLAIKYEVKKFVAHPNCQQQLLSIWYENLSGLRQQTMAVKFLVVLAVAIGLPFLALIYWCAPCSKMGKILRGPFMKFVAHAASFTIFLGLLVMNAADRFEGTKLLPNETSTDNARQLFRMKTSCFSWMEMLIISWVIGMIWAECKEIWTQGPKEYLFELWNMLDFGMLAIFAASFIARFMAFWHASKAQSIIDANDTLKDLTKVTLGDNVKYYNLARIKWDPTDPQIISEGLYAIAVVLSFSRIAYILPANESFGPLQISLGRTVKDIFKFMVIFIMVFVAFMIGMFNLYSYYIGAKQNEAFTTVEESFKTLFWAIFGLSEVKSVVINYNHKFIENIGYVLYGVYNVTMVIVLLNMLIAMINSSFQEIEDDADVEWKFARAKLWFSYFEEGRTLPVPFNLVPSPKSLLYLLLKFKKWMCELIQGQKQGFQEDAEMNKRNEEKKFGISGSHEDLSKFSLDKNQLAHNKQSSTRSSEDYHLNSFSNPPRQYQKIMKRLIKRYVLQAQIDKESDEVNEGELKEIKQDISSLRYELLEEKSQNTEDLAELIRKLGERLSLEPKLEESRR
The experiment in a line: Inhibition of mouse TRPC6 expressed in HEK293 cells assessed as inhibition of GSK170-induced current at 10 uM by whole cell patch-clamp method. It is filed as cell-based. Put shortly:
as §1

In data set [5] the target is Transient receptor potential cation channel subfamily M member 8 (Homo sapiens) (UniProt Q7Z2W7). The experiment in a line: Inhibition of human TRPM8 expressed in HEK293 cells assessed as inhibition of […]-induced current at 10 uM by whole cell patch-clamp method. It is filed as cell-based. The procedure, abridged: as §1
Sequence of Transient receptor potential cation channel subfamily M member 8 (Homo sapiens) (Q7Z2W7 whole entry, looked up): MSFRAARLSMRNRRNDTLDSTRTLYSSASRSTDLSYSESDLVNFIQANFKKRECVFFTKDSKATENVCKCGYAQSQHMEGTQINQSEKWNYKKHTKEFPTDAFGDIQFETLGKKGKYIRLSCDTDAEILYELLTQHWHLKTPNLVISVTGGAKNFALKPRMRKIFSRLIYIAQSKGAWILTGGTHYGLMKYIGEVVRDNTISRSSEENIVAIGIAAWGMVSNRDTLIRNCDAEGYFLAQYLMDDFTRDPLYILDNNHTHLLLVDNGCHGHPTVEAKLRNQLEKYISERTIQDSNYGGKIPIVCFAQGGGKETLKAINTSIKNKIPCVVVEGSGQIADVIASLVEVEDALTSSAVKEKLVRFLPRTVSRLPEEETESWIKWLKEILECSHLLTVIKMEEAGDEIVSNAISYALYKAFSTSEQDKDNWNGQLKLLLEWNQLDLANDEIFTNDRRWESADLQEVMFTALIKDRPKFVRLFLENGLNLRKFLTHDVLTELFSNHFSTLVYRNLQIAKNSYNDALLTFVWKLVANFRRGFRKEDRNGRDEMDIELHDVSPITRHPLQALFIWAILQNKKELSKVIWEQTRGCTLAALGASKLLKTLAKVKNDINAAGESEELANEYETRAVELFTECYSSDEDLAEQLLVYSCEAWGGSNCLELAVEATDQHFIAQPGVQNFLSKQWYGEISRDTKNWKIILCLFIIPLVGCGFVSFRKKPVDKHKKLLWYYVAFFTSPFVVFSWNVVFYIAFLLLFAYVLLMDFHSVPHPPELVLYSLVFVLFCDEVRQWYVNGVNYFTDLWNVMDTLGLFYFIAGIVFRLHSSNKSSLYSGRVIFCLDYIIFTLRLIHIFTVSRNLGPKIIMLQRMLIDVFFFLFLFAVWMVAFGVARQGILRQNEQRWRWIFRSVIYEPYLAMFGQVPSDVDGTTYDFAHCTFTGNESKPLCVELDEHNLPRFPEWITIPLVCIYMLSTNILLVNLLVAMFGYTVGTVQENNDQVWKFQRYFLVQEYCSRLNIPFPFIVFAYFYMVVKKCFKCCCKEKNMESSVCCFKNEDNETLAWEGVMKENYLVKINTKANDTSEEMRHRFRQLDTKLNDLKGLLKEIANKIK
The nature of data set [6]: Metabolic stability in mouse liver microsomes assessed as half life at […] measured up to 240 mins in presence of NADPH regeneration system by LC-MS analysis. It is filed as ADME, Microsome. (In general: Liver microsomes are a subcellular fraction often used to study metabolism.)
The nature of data set [7]: Toxicity in NSG/ICR mouse assessed as body weight loss at 200 mg/kg, ip administered once daily for 5 days. It is filed as organism-based. The following applies: in vivo, 120 h, dose 200 mg/kg/day, time 5 day. Put shortly: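 Mice (n = 5 per group) dosed at 200 mg/kg by intraperitoneal injection once daily for 5 consecutive days. Survival monitored. Body weight expressed as mean percent change ± SD relative to weight at the start of treatment (day 0), with 15% weight loss as the reference line.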

For another data set, the system named is Hippocampal neurone. The experiment in a line: Neuroprotective activity in Sprague-Dawley rat primary hippocampal neurons assessed as reduction in Abeta-induced dendrites damage at 0.25 to 1 uM incubated for 16 hrs by MAP2 staining based assay. It is filed as functional, tissue-based. The following applies: dose 0.25-1 µM. Put shortly: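 Primary hippocampal neurons from E17 rat embryos, used at 14 DIV. Treated for 16 h with naturally secreted Aβ-containing 7PA2 conditioned medium (CHO medium as control), alone or with test compound at several concentrations. Neurons then immunostained for MAP2 with DAPI, and dendritic length quantified.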

Activity calls are given as the source filed them. The rule behind the calls is not given here.

Sequence of Transient receptor potential cation channel subfamily V member 4 (Rattus norvegicus) (Q9ERZ8 whole entry): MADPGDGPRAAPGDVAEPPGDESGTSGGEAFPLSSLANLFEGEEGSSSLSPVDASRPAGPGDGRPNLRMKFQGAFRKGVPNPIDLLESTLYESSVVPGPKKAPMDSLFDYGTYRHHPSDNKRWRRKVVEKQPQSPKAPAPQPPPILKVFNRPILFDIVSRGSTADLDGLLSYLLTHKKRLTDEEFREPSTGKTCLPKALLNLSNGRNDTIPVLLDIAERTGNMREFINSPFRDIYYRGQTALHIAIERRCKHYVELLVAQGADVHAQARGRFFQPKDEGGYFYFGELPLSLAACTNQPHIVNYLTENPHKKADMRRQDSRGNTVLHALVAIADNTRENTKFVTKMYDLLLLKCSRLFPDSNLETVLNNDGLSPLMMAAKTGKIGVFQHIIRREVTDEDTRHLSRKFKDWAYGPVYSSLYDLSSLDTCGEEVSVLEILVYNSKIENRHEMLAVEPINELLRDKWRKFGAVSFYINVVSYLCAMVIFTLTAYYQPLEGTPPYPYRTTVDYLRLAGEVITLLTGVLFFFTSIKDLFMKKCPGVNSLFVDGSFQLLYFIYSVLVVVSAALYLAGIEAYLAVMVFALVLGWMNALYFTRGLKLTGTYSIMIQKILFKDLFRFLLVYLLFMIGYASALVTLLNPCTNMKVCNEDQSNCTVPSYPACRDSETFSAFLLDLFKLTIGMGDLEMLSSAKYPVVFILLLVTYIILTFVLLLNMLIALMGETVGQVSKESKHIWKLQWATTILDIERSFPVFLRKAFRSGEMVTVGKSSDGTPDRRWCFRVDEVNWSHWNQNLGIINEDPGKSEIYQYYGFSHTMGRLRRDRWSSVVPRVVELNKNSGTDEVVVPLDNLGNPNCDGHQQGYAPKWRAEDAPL
Sequence of Transient receptor potential cation channel subfamily A member 1 (Homo sapiens) (O75762 whole entry, the tested form may be a part): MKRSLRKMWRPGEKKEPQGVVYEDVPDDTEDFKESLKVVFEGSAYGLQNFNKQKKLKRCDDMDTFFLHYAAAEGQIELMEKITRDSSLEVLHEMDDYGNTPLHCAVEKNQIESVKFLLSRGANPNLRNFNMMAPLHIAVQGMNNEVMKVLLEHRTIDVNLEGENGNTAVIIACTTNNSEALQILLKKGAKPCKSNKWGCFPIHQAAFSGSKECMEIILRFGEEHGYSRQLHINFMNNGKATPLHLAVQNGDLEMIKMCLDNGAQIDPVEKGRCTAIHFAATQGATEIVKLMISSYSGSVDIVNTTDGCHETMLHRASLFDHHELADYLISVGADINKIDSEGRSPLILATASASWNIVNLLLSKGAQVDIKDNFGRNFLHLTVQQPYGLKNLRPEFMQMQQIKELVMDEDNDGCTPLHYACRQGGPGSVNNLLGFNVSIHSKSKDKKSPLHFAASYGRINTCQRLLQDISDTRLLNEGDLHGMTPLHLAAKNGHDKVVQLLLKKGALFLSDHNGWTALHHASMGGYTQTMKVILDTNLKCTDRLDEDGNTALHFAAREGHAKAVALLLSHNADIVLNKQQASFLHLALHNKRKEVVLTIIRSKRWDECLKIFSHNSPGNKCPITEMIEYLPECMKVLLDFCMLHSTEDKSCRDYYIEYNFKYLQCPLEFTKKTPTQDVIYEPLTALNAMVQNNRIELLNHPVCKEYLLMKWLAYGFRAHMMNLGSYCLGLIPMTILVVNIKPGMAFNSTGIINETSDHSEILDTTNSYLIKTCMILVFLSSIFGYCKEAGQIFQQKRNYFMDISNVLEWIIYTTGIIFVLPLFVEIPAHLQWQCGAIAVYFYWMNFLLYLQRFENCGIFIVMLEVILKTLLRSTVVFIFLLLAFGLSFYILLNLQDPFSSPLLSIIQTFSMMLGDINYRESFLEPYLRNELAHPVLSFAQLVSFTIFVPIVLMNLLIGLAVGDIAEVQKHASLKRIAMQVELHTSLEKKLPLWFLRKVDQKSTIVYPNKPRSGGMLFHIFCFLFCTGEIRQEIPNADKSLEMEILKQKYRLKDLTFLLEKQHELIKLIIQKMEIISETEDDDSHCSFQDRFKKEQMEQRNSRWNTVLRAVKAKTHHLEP

Take `CCNC(=O)c1cnn(-c2ccc(-n3ccc(Cl)c(Cl)c3=O)cc2)c1C(F)(F)F`: the inhibition (usually the relative decrease from the control value, in per cent) in data set [1] was “Active”. The inhibition result in data set [2], in data set [3] and in data set [5] was “inactive” in each case. The inhibition in data set [4] amounted to 39%. The half-life (as a rule, the time in which the quantity being followed falls by half) in data set [6] is above 4 h. The Activity entry in data set [7] is reported as “Non-Toxic”. Moreover, in the data set on Hippocampal neurone, the result was Active.
